Data: ChEMBL document CHEMBL5104115, “Design, synthesis of novel triptolide-glucose conjugates targeting glucose Transporter-1 and their selective antitumor effect” (Eur J Med Chem, 2022)
The source made the active and inactive calls. The calls are words filed in the database; no cut-off is given here.

Tests used:
SW-620 = assay: Cytotoxicity against human SW-620 cells incubated for 72 hrs by MTT assay; assay type: functional, cell-based; conditions: SW-620, 72 h
In short: (§1)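 Cells seeded at 4000/well, incubated overnight, then exposed to a range of concentrations, or DMSO vehicle, for 72 h. MTT (5 mg/mL solution) added for 4 h and formazan dissolved in DMSO. Absorbance read at 570 nm, and IC50 derived from the curves. Tumor lines were grown in RPMI 1640; HUVEC, HaCaT and LO2 were grown in DMEM, each with 10% FBS at 37 °C and 5% CO2.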

MDA-MB-231 = assay: Cytotoxicity against human MDA-MB-231 cells incubated for 72 hrs by MTT assay; assay type: functional, cell-based; conditions: MDA-MB-231, 72 h; in short: as §1
NCI-H460 = assay: Induction of apoptosis in human NCI-H460 cells assessed as late apoptotic cells at 1 uM measured after 48 hrs by Annexin V-FITC/PI staining method (reference value: 8.47%); assay type: functional
[1] = Stability in mouse serum measured after 8 hrs by HPLC analysis; assay type: ADME, cell-free
[2] = Drug distribution in NCI-H1975 tumor bearing nude mouse model assessed as tumor to lung ratio of triptolide metabolite at 2 mg/kg, iv by LC-MS analysis; assay type: ADME, organism-based; conditions: in vivo
In short: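 NCI-H1975 xenograft mice, tumors about 500 mm3, 3 per group, fasted 12 h with water available. Given 2 mg/kg iv and sacrificed 1 h later. Heart, liver, lung, kidney and tumor weighed and flash-frozen. 1.0 g tissue homogenized in 2.0 mL saline, methanol-precipitated, reconstituted. Parent, triptolide succinate and triptolide measured by LC-MS; tumor/organ ratios calculated.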

[3] = Toxicity in BALB/c nude mouse xenografted with human NCI-H1975 cells assessed as decreased spermatogenic cells at 2 mg/kg administered ip, qd for 2 weeks; conditions: in vivo, 336 h
[4] = Toxicity in BALB/c nude mouse xenografted with human NCI-H1975 cells assessed as reduction of cytoplasmic vacuoles at 2 mg/kg administered ip, qd for 2 weeks; conditions: in vivo, 336 h
NCI-H1975 (Homo sapiens) = assay: Antineoplastic activity against human NCI-H1975 cells xenografted in BALB/c nude mouse assessed as tumor growth inhibition at 1 to 2 mg/kg, ip, qd for 2 weeks; conditions: dose 1-2 mg/kg
[5] = Toxicity in BALB/c nude mouse xenografted with human NCI-H1975 cells assessed as morphological change in kidney at 1 to 2 mg/kg administered ip, qd for 2 weeks; conditions: in vivo, 336 h

CC(C)[C@]12O[C@H]1[C@@H]1O[C@]13[C@]1(O[C@H]1C[C@H]1C4=C(CC[C@@]13C)C(=O)OC4)[C@@H]2OC(=O)CCC(=O)O[C@H]1C(O)O[C@H](CO)[C@@H](O)[C@@H]1O (some centres undefined)
IC50 (SW-620): 1720 nM | IC50 (MDA-MB-231): 1970 nM | Activity (NCI-H460): 7.68% | Stability [1]: Stable | Ratio [2]: 15.5 | Activity [3]: Toxic | Activity [4]: Toxic | Activity (NCI-H1975 (Homo sapiens)): Active | Activity [5]: Non-Toxic
